The source of these data is paper PMC7495461 (ACS Omega, 2020).

In series [1] the target is T1, MARK4 (Homo sapiens, UniProt Q96L34).
T1 sequence (Q96L34 1-752): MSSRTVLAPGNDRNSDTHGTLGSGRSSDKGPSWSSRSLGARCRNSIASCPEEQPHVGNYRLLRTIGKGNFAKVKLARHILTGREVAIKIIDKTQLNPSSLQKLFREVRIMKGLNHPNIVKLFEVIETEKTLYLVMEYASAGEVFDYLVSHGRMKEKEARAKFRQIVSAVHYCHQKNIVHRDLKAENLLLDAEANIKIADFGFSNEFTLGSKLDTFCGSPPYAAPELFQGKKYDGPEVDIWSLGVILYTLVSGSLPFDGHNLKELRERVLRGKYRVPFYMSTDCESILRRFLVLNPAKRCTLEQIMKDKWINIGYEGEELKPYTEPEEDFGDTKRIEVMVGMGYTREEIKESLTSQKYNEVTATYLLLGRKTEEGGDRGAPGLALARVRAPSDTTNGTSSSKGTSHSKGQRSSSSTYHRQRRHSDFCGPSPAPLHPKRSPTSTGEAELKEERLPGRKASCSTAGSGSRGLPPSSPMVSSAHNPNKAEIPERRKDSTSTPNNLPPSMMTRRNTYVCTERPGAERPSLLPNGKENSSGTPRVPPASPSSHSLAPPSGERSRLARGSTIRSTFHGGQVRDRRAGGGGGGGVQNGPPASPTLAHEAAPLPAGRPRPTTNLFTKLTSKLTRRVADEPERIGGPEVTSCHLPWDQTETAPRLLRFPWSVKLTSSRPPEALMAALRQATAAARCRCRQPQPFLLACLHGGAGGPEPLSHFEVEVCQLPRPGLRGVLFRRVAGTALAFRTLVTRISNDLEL
Briefly: MARK4 enzyme inhibition assay. The class given is biochemical.

The test system of series [2] is MCF-7 cells. In words: MTT cell viability assay. The class given is cell-based. Particulars: Homo sapiens, MCF7, 48 h, read-out: MCF-7 IC50. Put shortly: (§1)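 MCF-7 or HepG2 cells were seeded at 8000–9000 cells/well. After 10 h they were exposed to test compound (0.1–80 μM) for 48 h at 37 °C in a humidified CO2 incubator. Medium was replaced with MTT (from a 5 mg/mL PBS pH 7.4 stock) in DMEM for 4–5 h. Formazan was dissolved in DMSO and absorbance read at 570/590 nm. Percent viability was used to derive IC50, with mean ± SD of n = 3 and paclitaxel as positive control.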
For orientation: Tetrazolium assays rely on reduction of a dye to a coloured formazan, in cell work by metabolically active cells.

For series [3], the system named is HepG2 cells. Briefly: MTT cell viability assay. The class given is cell-based. Particulars: Homo sapiens, HepG2, 48 h, read-out: HepG2 IC50. In short, it runs like this:
as §1

Series [4] relates to HEK293 cells. Briefly: MTT cell viability assay, noncancerous cells. The class given is cell-based, human. As to conditions: up to 100 μM, 48 h. In short, it runs like this:
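HEK293 cells were exposed to increasing test compound concentrations for 48 h. Viability was expressed as viable cells as a percentage of untreated control. Data are mean ± SD, n = 3.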

The subject of series [5] is HepG2 cells. Briefly: Apoptosis assay. As to conditions: IC50 dose, 10 h, Annexin-V/PI. The format is cell-based, human. In short, it runs like this:
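HepG2 cells were seeded at 2.5 × 10^5 cells/well in six-well plates and grown to 80% confluency. They were treated for 10 h at 37 °C, with media-only controls. Cells were trypsinized, washed three times with PBS and stained with FITC-Annexin-V and PI in Annexin binding buffer. About 10,000 events per sample were acquired by flow cytometry. Measurements were duplicate ± SD, with unpaired t-test against vehicle control.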

Series [6] concerns MCF-7 cells. In words: Estimation of ROS production. The class given is cell-based, human. As to conditions: MCF-7, IC50 dose, 5–6 h, vs vehicle control. Put shortly:
(§2)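 MCF-7 or HepG2 cells were plated at 2.5 × 10^5 cells/well, treated next day for 5–6 h, with H2O2 as positive control. They were loaded with 10 μM DCFDA for 30 min at 37 °C in the dark, then trypsinized and pelleted. DCF fluorescence was read by spectrofluorimeter (ex 485, em 500–550 nm). Measurements were triplicate, with unpaired t-test against vehicle control.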

For series [7], the system named is HepG2 cells. In words: Estimation of ROS production. The class given is cell-based, human. As to conditions: HepG2, IC50 dose, 5–6 h, vs vehicle control. Put shortly: as §2

What is called IC50 is the concentration needed to halve the response being measured. As for `Cc1ncc([N+](=O)[O-])n1C(=NO)c1ccccc1` [Compound 4a, N-[(2-Methyl-5-nitro-1H-imidazol-1-yl)(phenyl)methylidene]hydroxylamine], the concentration for half-maximal inhibition (IC50) in series [1] was > 20 µM; in series [2], 37.3 µM; in series [3] it was 38.5 µM.

For the molecule `Cc1ncc([N+](=O)[O-])n1C(=NO)c1ccccc1C(F)(F)F` [Compound 4h, N-{(2-Methyl-5-nitro-1H-imidazol-1-yl)[2-(trifluoromethyl)phenyl]methylidene}hydroxyl Amine], the half-maximal inhibitory concentration (IC50) in series [1] stood at 1.47 µM; in series [2], 3.74 µM; in series [3], 5.99 µM. Further, the “MARK4 inhibition at a single dose” value in series [1] (single dose of 20 μM, initial screening) is recorded as “significant inhibition”. Further, in series [4], the “viability of noncancerous cells (HEK293)” value is reported as “did not affect the viability”. Also, in series [5], the “apoptosis induced, % of HepG2 cells” value is listed as 20.8%. Besides, the “DCF fluorescence (level of ROS production)” value in series [6] and in series [7] was “decreases” throughout.

With `Cc1ccc(C(=NO)n2c([N+](=O)[O-])cnc2C)cc1` [Compound 4c, N-[(2-Methyl-5-nitro-1H-imidazol-1-yl)(4-methylphenyl)methylidene]hydroxylamine], the 50% inhibitory concentration (IC50) was > 20 µM in series [1], 32.5 µM in series [2] and 33.2 µM in series [3].

On to `Cc1ncc([N+](=O)[O-])n1C(=NO)c1ccc([N+](=O)[O-])cc1` [Compound 4g, N-[(2-Methyl-5-nitro-1H-imidazol-1-yl)(4-nitrophenyl)methylidene]hydroxylamine], for which the IC50 in series [1] is 16.2 µM; in series [2], 22.5 µM; in series [3] it was 25.3 µM.

In the case of `CCOc1ccc(C(=NO)n2c([N+](=O)[O-])cnc2C)cc1` [Compound 4d, N-[(4-Ethoxyphenyl)(2-methyl-5-nitro-1H-imidazol-1-yl)methylidene]hydroxylamine], the half-inhibitory concentration (IC50) in series [1] was > 20 µM; in series [2], 33.3 µM; in series [3], 35.4 µM.

With `Cc1ncc([N+](=O)[O-])n1C(=NO)c1ccc(Cl)cc1` [Compound 4f, N-[(4-Chlorophenyl)(2-methyl-5-nitro-1H-imidazol-1-yl)methylidene]hydroxylamine], the values for the IC50 in series [1], in series [2] and in series [3] were > 20 µM, 28.8 µM and 24.8 µM, respectively.

As for `CCc1ccc(C(=NO)n2c([N+](=O)[O-])cnc2C)cc1` [Compound 4e, N-[(4-Ethylphenyl)(2-methyl-5-nitro-1H-imidazol-1-yl)methylidene]hydroxylamine], the results for the concentration for half-maximal inhibition (IC50) in series [1], in series [2] and in series [3] were 18.5 µM, 23.3 µM and 21.5 µM, respectively.

Turning to `COc1ccc(C(=NO)n2c([N+](=O)[O-])cnc2C)cc1` [Compound 4b, N-[(4-Methoxyphenyl)(2-methyl-5-nitro-1H-imidazol-1-yl)methylidene]hydroxylamine], the values for the IC50 in series [1], in series [2] and in series [3] were > 20 µM, 34.4 µM and 32.7 µM, respectively.
